Consider nine compounds from ChEMBL document CHEMBL3352586, “Pyridyl benzamides as a novel class of potent inhibitors for the kinetoplastid Trypanosoma brucei” (J Med Chem, 2014).

Data set [1] has as its system Liver microsome. In words: Drug metabolism in human liver microsomes assessed as M-2 formation at 10 uM after 60 mins by LC-MS analysis in presence of NADPH. The following applies: 1 h.
Data set [2] relates to Liver microsome. The experiment in a line: Drug metabolism in human liver microsomes assessed as M+32 formation at 1 uM after 60 mins by LC-MS analysis in presence of NADPH/UDPGA. It counts as ADME. The following applies: 1 h.
Data set [3] has as its system Liver microsome. The experiment in a line: Drug metabolism in human liver microsomes assessed as M+16(II) formation at 10 uM after 60 mins by LC-MS analysis in presence of NADPH. The following applies: 1 h.
In data set [4] the test system is Liver microsome. The experiment in a line: Drug metabolism in human liver microsomes assessed as M+32 formation at 10 uM after 60 mins by LC-MS analysis in presence of NADPH. The following applies: 1 h.
Data set [5] in a line: Partition coefficient, log D of the compound at pH 7.4 by HPLC method. In kind it is physicochemical. The following applies: octanol/water. The method in brief: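 Distribution coefficient at pH 7.4 was measured chromatographically.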
Data set [6] has as its system Trypanosoma brucei brucei. The experiment in a line: Antimicrobial activity against bloodstream form of Trypanosoma brucei brucei 427 at 10 uM after 48 hrs by alamar blue assay. The following applies: Trypanosoma brucei, 427, 48 h. In kind it is functional.
Data set [7] in a line: Kinetic solubility of the compound at 10 mg/ml at pH 2 by nephelometry. In kind it is physicochemical. The following applies: buffer, read-out: Kinetic_solubility. In outline:
(§1)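 Kinetic solubility was read by nephelometry at pH 2 and pH 6.5 and reported as μg/mL ranges.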

The subject of data set [8] is Liver microsome. The experiment in a line: Drug metabolism in human liver microsomes at 1 uM after 60 mins in absence of NADPH/UDPGA by LC-MS analysis. In kind it is ADME. The following applies: 1 h.
Data set [9] deals with Liver microsome. In words: Drug metabolism in human liver microsomes assessed as M+16(I) formation at 10 uM after 60 mins by LC-MS analysis in presence of NADPH. The following applies: 1 h.
In data set [10] the test system is Liver microsome. In words: Intrinsic clearance in human liver microsomes at 1 uM after 60 mins by LC-MS analysis. The following applies: 1 h. In kind it is ADME. In outline: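 In vitro intrinsic clearance was measured in human liver microsomes and expressed per mg protein. A hepatic extraction ratio (E_H) was predicted from the in vitro data.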
The nature of data set [11]: Plasma protein binding in human […] by chromatographic method. In kind it is ADME, cell-free. The following applies: read-out: PPB (converted). The method in brief: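 Human plasma protein binding was estimated by a chromatographic method.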
Data set [12] relates to Liver microsome. In words: Drug metabolism in human liver microsomes assessed as M+16(II) formation at 1 uM after 60 mins by LC-MS analysis in presence of NADPH/UDPGA. In kind it is ADME. The following applies: 1 h.
A short description of data set [13]: Kinetic solubility of the compound at 10 mg/ml at pH 6.5 by nephelometry. It counts as physicochemical. The following applies: buffer, read-out: Kinetic_solubility. In outline: as §1
The test system of data set [14] is L6. In words: Cytotoxicity against rat L6 cells after 70 hrs by alamar blue assay. In kind it is cell-based. The following applies: L6, 70 h. The method in brief:
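Cytotoxicity on the rat skeletal myoblast L-6 strain, with podophyllotoxin as reference drug.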

In data set [15] the test system is Trypanosoma brucei brucei. In words: Antimicrobial activity against bloodstream form of Trypanosoma brucei brucei 427 after 48 hrs by alamar blue assay. In kind it is functional, organism-based. The following applies: Trypanosoma brucei, 427, 48 h.
Data set [16] concerns Leishmania donovani. In words: Antimicrobial activity against amastigote form of Leishmania donovani MHOM/ET/67/L82 after 70 hrs by alamar blue assay. The following applies: MHOM/ET/67/L82, 70 h. In kind it is functional, organism-based. The method in brief:
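Leishmania donovani MHOM-ET-67/L82 axenic amastigotes, with miltefosine as reference drug.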

Data set [17] concerns Trypanosoma cruzi. In words: Antimicrobial activity against amastigote form of Trypanosoma cruzi Tulahuen C2C4 infected in rat L6 cells after 96 hrs by microscopic analysis. The following applies: Tulahuen C2C4, L6, 96 h.
Data set [18] has as its system Trypanosoma brucei rhodesiense. The experiment in a line: Antimicrobial activity against bloodstream form of Trypanosoma brucei rhodesiense STIB 900 after 70 hrs by alamar blue assay. In kind it is functional, organism-based. The following applies: STIB 900, 70 h. The method in brief: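 Trypanosoma brucei rhodesiense STIB 900 bloodstream-form trypomastigotes, with melarsoprol as reference drug.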

Data set [19] in a line: Selectivity index, ratio of IC50 for HEK293 cells to IC50 for Trypanosoma brucei brucei 427. In kind it is toxicity, cell-based. The following applies: human, read-out: Ratio IC50.
For data set [20], the system named is Plasmodium falciparum. The experiment in a line: Antimicrobial activity against erythrocytic stage of Plasmodium falciparum NF54 infected in human washed RBC assessed as [3H]-hypoxanthine incorporation incubated for 48 hrs prior to [3H]-hypoxanthine addition measured after 24 hrs by liquid scintillation counting analysis. In kind it is functional, organism-based.

Data set [21] is described as follows: Selectivity index, ratio of IC50 for rat L6 cells to IC50 for bloodstream form of Trypanosoma brucei rhodesiense STIB 900. It counts as toxicity, cell-based. The following applies: read-out: Ratio IC50. In outline:
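Bloodstream-form trypomastigotes of T. b. rhodesiense STIB 900 run with melarsoprol as reference drug. The counter-screen used the rat skeletal myoblast L-6 line, with podophyllotoxin as reference. The index is the L-6 IC50 divided by the parasite IC50.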

The subject of data set [22] is Trypanosoma brucei brucei. In words: Trypanocidal activity against Trypanosoma brucei brucei after 48 hrs by hemocytometry relative to control. In kind it is functional. The method in brief:
(§2)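 T.b. brucei parasites were seeded and held 24 h at 37 °C/5% CO₂. Compounds were diluted in DMEM and added to give the MIC, defined as the lowest concentration at the plateau (>95% activity) of the Alamar blue assay. Wells were viewed by microscope after 24, 48 and 72 h, and sampled wells were counted by hemocytometer. Percentage killed was taken against puromycin (1.15 μM) and 0.4% DMSO controls, in duplicate.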

Data set [23] has as its system Trypanosoma brucei brucei. The experiment in a line: Trypanocidal activity against Trypanosoma brucei brucei after 24 hrs by hemocytometry relative to control. It counts as functional. The method in brief: as §2
Data set [24] deals with Trypanosoma brucei brucei. In words: Trypanocidal activity against Trypanosoma brucei brucei after 72 hrs by hemocytometry relative to control. It counts as functional. The method in brief: as §2
Data set [25] concerns Liver microsome. In words: Drug metabolism in human liver microsomes assessed as M+16 formation at 10 uM after 60 mins by LC-MS analysis in presence of NADPH. The following applies: 1 h.
For data set [26], the system named is Liver microsome. In words: Drug metabolism in human liver microsomes assessed as M+16 formation at 10 uM after 60 mins by LC-MS analysis in presence of NADPH/UDPGA. The following applies: 1 h.
Data set [27] concerns Liver microsome. In words: Drug metabolism in human liver microsomes assessed as M-111 formation at 1 uM after 60 mins by LC-MS analysis in presence of NADPH. It counts as ADME. The following applies: 1 h.
Data set [28] concerns Liver microsome. The experiment in a line: Drug level in human liver microsomes treated with N-(5-fluoropyridin-2-yl)-2-methylbenzamide at 10 uM after 60 mins by LC-MS analysis in presence of NADPH. The following applies: 1 h.
The test system of data set [29] is Liver microsome. The experiment in a line: Drug level in human liver microsomes treated with N-(4-chloropyridin-2-yl)-3-fluoro-2-methylbenzamide at 1 uM after 60 mins by LC-MS analysis in presence of NADPH. The following applies: 1 h. It counts as ADME.

Values after ≈ are worked out from the molar mass of the structure shown.

In the case of `Cc1ccccc1C(=O)Nc1ccc(F)cn1`, the Drug metabolism result is “metabolite_detected” in [1]; “metabolite_detected” in [2]; “metabolite_detected” in data set [3]; “metabolite_detected” in data set [4]; “metabolite_notdetected” in data set [8]; “metabolite_detected” in data set [9]. Also, the Drug metabolism entry in data set [12] is “metabolite_detected”. Also, in data set [5], the logD amounted to 2.7. The compound further yielded an inhibition at 10 µM in data set [6] of 33%. The solubility kinetic in data set [7] and in data set [13] was 25 µg/mL (≈ 109 µM) each time. The compound further displayed a CLint in [10] of 43 µL/min/mg. For the same compound, the fraction unbound in data set [11] is 0.44.
The compound `Cc1cc(Br)ccc1C(=O)Nc1ccccn1` displayed a log distribution coefficient (logD) in [5] of 3.2. The IC50 in data set [14] is 193 µM; in data set [15], 1.1 µM; in data set [16] it was above 103 µM; in [17], 100 µM; in [18] it was 0.045 µM; in [20], 48 µM. Also, the solubility kinetic in data set [7] and in [13] was above 100 µg/mL in each case. The selectivity ratio in data set [19] was 60; in [21], above 4000. The same compound gave a CLint in [10] of 97 µL/min/mg. In addition, the fraction unbound in [11] is 0.119.
For the compound `Cc1c(C(=O)Nc2ccccn2)ccc(F)c1F`, the Activity in data set [22] turned out to be 99.95%; in [23], 92%; in data set [24] it was 99.9%. For the same compound, the log distribution coefficient (logD) in [5] turned out to be 2.8. The IC50 in data set [14] is 308 µM; in data set [15] it was 0.41 µM; in data set [16], above 121 µM; in data set [17], 176 µM; in data set [18], 0.1 µM; in data set [20] it was 17 µM. In addition, the solubility kinetic in data set [7] was determined as 50 µg/mL (≈ 201 µM); in data set [13] it was 25 µg/mL (≈ 101 µM). Also, in data set [19], the selectivity ratio came out at 205. In data set [10], this compound registered a CLint of 154 µL/min/mg. Moreover, in [11], the fraction unbound was 0.361.
Turning to `Cc1c(F)cccc1C(=O)Nc1cc(Cl)ccn1`, the Activity in data set [22] was found to be 83.7%; in data set [23], 64.23%; in data set [24] it was 98.8%. Besides, the Drug metabolism entry in [25], in [2], in [4], in data set [26] and in data set [27] was “metabolite_detected” throughout. This compound also showed a logD in [5] of 2.3. In addition, the IC50 in data set [15] came out at 0.47 µM. Besides, the solubility kinetic in data set [7] and in data set [13] was 12.5 µg/mL (≈ 47.2 µM) each time. Further, the selectivity ratio in data set [19] came out at 177. In data set [10], this compound yielded a CLint of 254 µL/min/mg. For the same compound, the fraction unbound in data set [11] is 0.283.
On to `Cc1ccccc1C(=O)N(O)c1ccc(F)cn1`, for which the Drug metabolism entry in [28] is “metabolite_detected”.
Same read-out and setting: to `Cc1ccccc1C(=O)Nc1ccc(O)cn1` belongs “metabolite_detected”.
With `Cc1c(F)cccc1C(N)=O`, in [29], the Drug metabolism result was “metabolite_detected”.
On to `N=C(N)c1ccc(OCCCCCOc2ccc(C(=N)N)cc2)cc1` [PENTAMIDINE], for which the Activity is recorded as 100% in data set [22], 58.1% in data set [23] and 100% in [24].
On to `COc1ccc(C[C@H](N)C(=O)N[C@H]2[C@@H](O)[C@H](n3cnc4c(N(C)C)ncnc43)O[C@@H]2CO)cc1` [PUROMYCIN], for which the Activity in data set [22], in [23] and in data set [24] was 100% each time.
